The source of these data is ChEMBL document CHEMBL4033789, “Discovery of a New Four-Leaf Clover-Like Ligand as a Potent c-MYC Transcription Inhibitor Specifically Targeting the Promoter G-Quadruplex” (J Med Chem, 2018).

A short description of this experiment: Binding affinity to VEGF promoter G-quadruplex DNA (unknown origin) after 1 min by fluorescence titration method. Format: ADME. In a few lines:
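Oligonucleotide stock added stepwise to fixed-concentration compound in 10 mM Tris-HCl pH 7.2, 100 mM KCl; equilibrated ≥1 min after each addition, emission read with excitation at 350 nm. KD from fitting titration data to the Benesi–Hildebrand equation; 1:1 stoichiometry checked by Job plot.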

Compound `CCn1c2ccccc2c2cc(-c3nc(-c4ccc(N5CCN(C)CC5)cc4)c(-c4ccc(N5CCN(C)CC5)cc4)n3-c3ccc(OC)cc3)ccc21` gave a Kd of 900 nM.

Broadly, the Kd is the free concentration of one partner at which half of the binding sites on the other are occupied at equilibrium, for simple one-to-one binding. A low value points to a tighter complex.
